Experimental data published in ChEMBL document CHEMBL4665722, “Discovery of a novel selective water-soluble SMAD3 inhibitor as an antitumor agent” (Bioorg Med Chem Lett, 2020).
≈ marks a conversion by molar mass, not a printed value. Calls of active or inactive are those of the source. No cut-off for these calls is given here.

Columns and labels:
[1] = Solubility of the compound in PBS buffer at pH 7.4; assay type: physicochemical
Outline: (§1)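 Solubility of free base or HCl salt measured in pure water and in phosphate buffer pH 7.4 at room temperature, quantified by HPLC.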

A549 = experiment: Cytotoxicity against human A549 cells assessed as inhibition of cell growth by MTT assay; assay type: functional; conditions: read-out: TD50 (the source's name)
Outline: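 A549 cell growth measured by MTT assay. Value is the concentration giving 50% growth inhibition relative to controls, mean of three experiments.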

[2] = biological target: Mothers against decapentaplegic homolog 2 (Homo sapiens) (UniProt Q15796); experiment: Inhibition of TGF-beta induced SMAD2 phosphorylation in human A549 cells at 5 to 10 uM pretreated with compound for 2 hrs followed by TGF-beta stimulation by Western blot analysis; assay type: cell-based; conditions: dose microM 5-10, time 2.0 hrs
Outline: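 A549 cells pre-treated 2 h at 5 and 10 μM, then stimulated with 1 ng/mL TGF-β for 30 min. Lysates probed by western blot for phospho-SMAD2, SMAD2, phospho-SMAD3 and SMAD3. GAPDH served as loading control.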

Lewis lung carcinoma [3] = experiment: Antitumor activity against mouse Lewis lung carcinoma cells allografted in ip dosed C57BL/6 mouse assessed as reduction in tumor weight administered for 20 consecutive days; conditions: dose microg/g 1.25-5, time 20.0 day
Lewis lung carcinoma [4] = experiment: Antitumor activity against mouse Lewis lung carcinoma cells allografted in ip dosed C57BL/6 mouse assessed as reduction in tumor volume administered for 20 consecutive days; conditions: dose microg/g 1.25-5, time 20.0 day
Mus musculus = experiment: Induction of NK-mediated antitumor immunity in ip dosed C57BL/6 mouse allografted with mouse Lewis lung carcinoma cells assessed as increase in NK cell infiltration in tumor by immunofluorescent staining based assay; conditions: dose microg/g 1.25-5
[5] = Solubility of the compound in water; assay type: physicochemical; outline: as §1
[6] = biological target: Mothers against decapentaplegic homolog 3 (Homo sapiens) (UniProt P84022); conditions: NIH3T3
Mothers against decapentaplegic homolog 3 (Homo sapiens), sequence (P84022 2-425 limits assumed): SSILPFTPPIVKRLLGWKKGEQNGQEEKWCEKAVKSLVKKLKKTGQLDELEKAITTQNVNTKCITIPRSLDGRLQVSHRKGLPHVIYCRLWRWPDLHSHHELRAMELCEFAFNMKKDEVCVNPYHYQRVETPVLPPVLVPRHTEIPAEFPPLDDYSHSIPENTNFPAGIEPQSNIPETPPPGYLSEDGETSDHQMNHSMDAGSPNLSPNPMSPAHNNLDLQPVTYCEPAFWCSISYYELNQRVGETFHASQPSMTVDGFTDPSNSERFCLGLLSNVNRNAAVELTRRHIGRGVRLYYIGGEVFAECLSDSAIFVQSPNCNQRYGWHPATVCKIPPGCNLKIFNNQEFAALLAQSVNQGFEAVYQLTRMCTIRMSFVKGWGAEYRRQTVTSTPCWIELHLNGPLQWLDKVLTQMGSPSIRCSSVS

Mothers against decapentaplegic homolog 2 (Homo sapiens), sequence (Q15796 whole entry): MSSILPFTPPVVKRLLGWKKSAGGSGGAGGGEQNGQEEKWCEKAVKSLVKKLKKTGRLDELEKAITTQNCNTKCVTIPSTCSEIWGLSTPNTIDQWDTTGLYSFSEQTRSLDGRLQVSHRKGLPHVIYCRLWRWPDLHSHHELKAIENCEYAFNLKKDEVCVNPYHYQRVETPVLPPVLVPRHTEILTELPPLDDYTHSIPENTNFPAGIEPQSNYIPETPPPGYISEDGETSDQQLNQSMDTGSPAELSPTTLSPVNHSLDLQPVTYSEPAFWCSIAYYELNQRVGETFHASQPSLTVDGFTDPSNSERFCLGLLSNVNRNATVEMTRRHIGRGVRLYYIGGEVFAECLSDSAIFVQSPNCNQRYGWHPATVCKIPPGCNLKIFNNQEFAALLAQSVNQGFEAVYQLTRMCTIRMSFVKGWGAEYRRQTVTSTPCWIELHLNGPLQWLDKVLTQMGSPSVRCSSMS

SMILES	solubility [1] [mg/mL]	CC50 (A549) [µM]	inhibition [2]	further results
Cc1nc(C)c(CN2CC/C(=C\c3c(-c4ccccc4)n(C)c4ncccc34)C2=O)nc1C [listing 1 of 2 here]	0.014 (≈ 32 µM)	22	–	–
Cc1nc(C)c(CN2CC/C(=C\c3c(-c4ccccc4)n(C)c4ncccc34)C2=O)nc1C [listing 2 of 2 here]	–	–	inactive	Activity (Lewis lung carcinoma [3]): Dose-dependent effect; Activity (Lewis lung carcinoma [4]): Dose-dependent effect; Activity (Mus musculus): Dose-dependent effect
COc1cc2c(cc1OC)CN(C(=O)/C=C/c1c(-c3ccccc3)n(C)c3ncccc13)CC2.Cl	0.006	18.7	–	solubility [5]: 0.141 mg/mL; ED50 [6]: 4.53 µM
Cc1nc(C)c(CN2CC/C(=C\c3c(-c4ccccc4)n(C)c4ncccc34)C2=O)nc1C.Cl	–	–	–	solubility ([5]; water): > 94 mg/mL
COc1ccc(CN2CC/C(=C\c3c(-c4ccccc4)n(C)c4ncccc34)C2=O)cc1OC	–	–	inactive	–
